Laboratory results reported in ChEMBL document CHEMBL4706676 (Bioorg Med Chem Lett, 2021).
pIC50: −log10 of the molar value.

Columns and labels:
Type in all cases: functional, cell-based
[1] = test system: CWR22R; test: Antiproliferative activity against human 22Rv1 cells assessed as reduction in cell viability
Outline: (§1)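 Human prostate cancer cells taken from exponential-phase culture, seeded at 8000–12,000 cells/well and allowed 24 h recovery. Compounds then added at 10 half-log concentrations in triplicate, with medium-only controls, for a total 96 h exposure. After a PBS wash, cells stained with propidium iodide plus 0.1% Triton X-100 for 1–2 h at room temperature. Fluorescence read (ex 530/em 620 nm) as attached viable cells. IC50 from 4-parameter curve fit, geometric mean of three independent experiments.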

[2] = test system: LNCaP; test: Antiproliferative activity against human LNCaP cells assessed as reduction in cell viability
Outline: as §1, with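 “temperature.” for “temperature. Fluorescence read (ex 530/em 620 nm) as attached viable cells.”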

[3] = test system: DU-145; test: Antiproliferative activity against human DU-145 cells assessed as reduction in cell viability; outline: as §1
[4] = test system: VCaP; test: Antiproliferative activity against human VCaP cells assessed as reduction in cell viability; outline: as §1

Compound | pIC50 ([1]; Homo sapiens, 22Rv1) | pIC50 ([2]; Homo sapiens, LNCaP) | pIC50 ([3]; Homo sapiens, DU-145) | pIC50 [4] | pIC50 ([1]; cwr22r) | pIC50 ([2]; lncap) | pIC50 ([3]; du-145)
CC(O)(C[S+]([O-])c1ccccc1OC(F)(F)F)C(=O)Nc1ccc([N+](=O)[O-])cc1C(F)(F)F (stereo not drawn) | 4.82 | 5.04 | 4.51 | 4.68 | – | – | –
CC(O)(C[S+]([O-])c1ccc(OC(F)(F)F)cc1)C(=O)Nc1ccc([N+](=O)[O-])cc1C(F)(F)F (stereo not drawn) | < 4.00 | < 4.00 | < 4.00 | < 4.00 | – | – | –
CC(O)(C[S+]([O-])c1ccc(F)cc1F)C(=O)Nc1ccc([N+](=O)[O-])cc1C(F)(F)F (stereo not drawn) | 4.29 | 4.61 | < 4.00 | < 4.00 | – | – | –
CC(O)(C[S+]([O-])c1ccc(C(F)(F)F)cn1)C(=O)Nc1ccc([N+](=O)[O-])cc1C(F)(F)F (stereo not drawn) | < 4.00 | < 4.00 | < 4.00 | < 4.00 | – | – | –
CC(O)(C[S+]([O-])c1ccc(C(F)(F)F)cc1)C(=O)Nc1ccc([N+](=O)[O-])cc1C(F)(F)F (stereo not drawn) | 4.68 | 4.59 | 4.44 | 4.62 | – | – | –
CC(O)(C[S+]([O-])c1ccc(OC(F)(F)F)cc1)C(=O)Nc1ccc(C#N)c(C(F)(F)F)c1 (stereo not drawn) | 4.39 | 4.44 | 4.28 | 4.27 | – | – | –
CC(O)(C[S+]([O-])c1ccccn1)C(=O)Nc1ccc([N+](=O)[O-])cc1C(F)(F)F (stereo not drawn) | < 4.00 | < 4.00 | < 4.00 | 4.00 | – | – | –
CC(O)(C[S+]([O-])c1ccccn1)C(=O)Nc1ccc(C#N)c(C(F)(F)F)c1 (stereo not drawn) | < 4.00 | < 4.00 | < 4.00 | < 4.00 | – | – | –
CC(O)(C[S+]([O-])c1ccc(F)c(F)c1)C(=O)Nc1ccc([N+](=O)[O-])cc1C(F)(F)F (single isomer, unassigned) | < 4.00 | < 4.00 | < 4.00 | < 4.00 | – | – | –
CC(O)(C[S+]([O-])c1ccc(C(F)(F)F)cn1)C(=O)Nc1ccc(C#N)c(C(F)(F)F)c1 (stereo in doubt; form 1) | 4.18 | 4.02 | 4.00 | < 4.00 | – | – | –
CC(O)(C[S+]([O-])c1ccc(C(F)(F)F)cn1)C(=O)Nc1ccc(C#N)c(C(F)(F)F)c1 (stereo in doubt; form 2) | – | – | – | – | 4.11 | < 4.00 | < 4.00
